Experimental data published in ChEMBL document CHEMBL1132372, “The opioid mu agonist/delta antagonist DIPP-NH(2)[Psi] produces a potent analgesic effect, no physical dependence, and less tolerance than morphine in rats” (J Med Chem, 1999).
Square brackets hold non-standard residues; d marks the D form. Peptide text beside a SMILES is read from it. NMeDmt = CN[C@@H](Cc1c(C)cc(O)cc1C)C(=O)O; Dmt = Cc1cc(O)cc(C)c1C[C@H](N)C(=O)O; Tic = O=C(O)[C@@H]1Cc2ccccc2CN1

How the values were obtained:
Mu-type opioid receptor = Mu-type opioid receptor (Rattus norvegicus, UniProt P33535); experiment: Binding affinity for Opioid receptor mu 1 determined by displacing [3H]DAMGO from rat brain membrane binding sites
[1] = biological target: Delta-type opioid receptor (Rattus norvegicus, UniProt P33533); experiment: Binding affinity for Opioid receptor delta 1 determined by displacing [3H]-DSLET from rat brain membrane binding sites
[2] = biological target: Kappa-type opioid receptor (Cavia porcellus, UniProt P41144); experiment: Binding affinity for Opioid receptor kappa 1 determined by displacement of [3H]U-69593 from guinea pig brain membranes; set-up: species or system Membrane
Outline: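 Guinea pig brain membranes incubated 2 h at 0 °C with 0.80 nM [3H]U69,593. IC50 taken from log dose-displacement curves; Ki by Cheng-Prusoff using Kd 2.9 nM.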

Mus musculus [3] = organism: Mus musculus; experiment: Compound was evaluated for its antagonist potency against delta agonist […] by MVD assay(mouse vas deferens).; type: functional
Cavia porcellus [4] = organism: Cavia porcellus; experiment: Compound was evaluated for antagonist potency against mu receptor. agonist TAPP by GPI (guinea pig ileum) assay.; type: functional
Mus musculus [5] = organism: Mus musculus; experiment: Compound was evaluated for its antagonist potency against delta agonist deltorphin I, by MVD assay(mouse vas deferens).; type: functional
Cavia porcellus [6] = organism: Cavia porcellus; experiment: Compound was evaluated for inhibition of electrically evoked contractions of the GPI (guinea pig ileum); type: functional
Outline: (§1)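 Inhibition of electrically evoked contractions of guinea pig ileum. Each preparation also run with a [Leu5]enkephalin standard dose-response curve, and test IC50 values normalised against it.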

Cavia porcellus [7] = organism: Cavia porcellus; experiment: Compound was evaluated for inhibition of electrically evoked contractions of the GPI (guinea pig ileum); PA=Partial agonist; type: functional; outline: as §1
Rattus norvegicus = organism: Rattus norvegicus; experiment: Analgesic Potency of compound in Comparison with Morphine evaluated by rat tail flick test; type: functional

Kappa-type opioid receptor, sequence (P41144 whole entry): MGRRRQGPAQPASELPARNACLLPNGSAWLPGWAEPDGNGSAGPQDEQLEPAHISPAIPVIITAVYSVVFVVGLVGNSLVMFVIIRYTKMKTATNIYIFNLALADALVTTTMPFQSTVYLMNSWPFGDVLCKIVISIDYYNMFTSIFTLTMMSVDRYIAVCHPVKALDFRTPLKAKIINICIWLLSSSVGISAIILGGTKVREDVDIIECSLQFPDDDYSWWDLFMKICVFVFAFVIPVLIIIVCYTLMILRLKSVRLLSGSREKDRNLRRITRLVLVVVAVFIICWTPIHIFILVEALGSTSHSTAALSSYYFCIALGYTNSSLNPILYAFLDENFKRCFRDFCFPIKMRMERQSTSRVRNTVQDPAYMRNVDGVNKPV
Delta-type opioid receptor, sequence (P33533 whole entry): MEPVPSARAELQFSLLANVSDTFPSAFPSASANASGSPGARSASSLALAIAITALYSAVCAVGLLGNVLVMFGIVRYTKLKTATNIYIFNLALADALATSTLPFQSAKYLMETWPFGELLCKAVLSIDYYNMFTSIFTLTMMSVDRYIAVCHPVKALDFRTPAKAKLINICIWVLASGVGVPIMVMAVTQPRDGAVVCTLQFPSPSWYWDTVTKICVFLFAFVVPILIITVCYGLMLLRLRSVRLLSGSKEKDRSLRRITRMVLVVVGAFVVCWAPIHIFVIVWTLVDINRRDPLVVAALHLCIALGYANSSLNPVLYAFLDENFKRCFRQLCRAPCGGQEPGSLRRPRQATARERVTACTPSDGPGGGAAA
Mu-type opioid receptor, sequence (P33535 whole entry): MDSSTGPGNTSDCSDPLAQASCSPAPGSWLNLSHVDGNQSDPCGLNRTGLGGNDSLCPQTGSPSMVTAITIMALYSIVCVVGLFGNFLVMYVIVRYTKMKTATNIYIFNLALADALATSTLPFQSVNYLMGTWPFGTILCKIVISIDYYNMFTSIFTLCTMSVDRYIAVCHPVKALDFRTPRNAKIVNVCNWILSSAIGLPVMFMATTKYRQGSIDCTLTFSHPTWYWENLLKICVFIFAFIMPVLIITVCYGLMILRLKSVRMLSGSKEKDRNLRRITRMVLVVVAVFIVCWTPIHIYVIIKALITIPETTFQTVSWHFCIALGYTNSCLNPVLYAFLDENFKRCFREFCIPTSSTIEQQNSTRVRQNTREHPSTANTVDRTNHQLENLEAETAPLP

CN[C@@H](Cc1c(C)cc(O)cc1C)C(=O)N1Cc2ccccc2CC1CN[C@@H](Cc1ccccc1)C(=O)N[C@@H](Cc1ccccc1)C(N)=O (stereo partly drawn)
Ki (Mu-type opioid receptor): 76.2 nM
Ki [1]: 61 nM
Ki [2]: > 1000 nM
Ke (Mus musculus [3]): 22.1 nM
Ke (Cavia porcellus [4]): 64.5 nM
Ke (Mus musculus [5]): 54.4 nM

Cc1cc(O)cc(C)c1C[C@H](N)C(=O)N1Cc2ccccc2CC1CN[C@@H](Cc1ccccc1)C(=O)N[C@@H](Cc1ccccc1)C(N)=O (stereo partly drawn)
Ki [2]: > 1000 nM
IC50 (Cavia porcellus [6]): 7.71 nM
Ke (Mus musculus [3]): 0.537 nM
Ke (Mus musculus [5]): 0.486 nM

Cc1cc(O)cc(C)c1C[C@H](N)C(=O)N1Cc2ccccc2C[C@H]1C(=O)N[C@@H](Cc1ccccc1)C(=O)N[C@@H](Cc1ccccc1)C(N)=O (H-[Dmt][Tic]FF-NH2)
Ki [2]: > 1000 nM

CN[C@@H](Cc1c(C)cc(O)cc1C)C(=O)N1Cc2ccccc2C[C@H]1C(=O)N[C@@H](Cc1ccccc1)C(=O)N[C@@H](Cc1ccccc1)C(N)=O (H-[NMeDmt][Tic]FF-NH2)
Ki (Mu-type opioid receptor): 4.08 nM
Ki [1]: 0.393 nM
IC50 (Cavia porcellus [7]): Partial agonist
Ki [2]: > 1000 nM
Ke (Mus musculus [3]): 0.235 nM
Ke (Mus musculus [5]): 0.233 nM

CN1CC[C@]23c4c5ccc(O)c4O[C@H]2[C@@H](O)C=C[C@H]3[C@H]1C5 [MORPHINE]
ED50 (Rattus norvegicus): 0.11 µg
